In test [1] the test system is Globisporangium irregulare. Nature of the test: Antiparasitic activity against Pythium irregulare assessed as culture diameter at 0.5 mg/ml after 24 hr. The class given is functional. In outline:
(§1)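 P. irregulare: 3-mm agar plugs from 1-week cultures (20 °C, dark) were placed in wells with water plus test solution in DMSO (final 2% DMSO). Exposure was 24 h at 25 °C in the dark. Plugs were then rinsed, blotted and placed on PDA with 250 mg/L ampicillin. Colony diameter was measured after 48 h at 20 °C, excluding dead plugs, and expressed as % of the water control. EC50 was derived by regression. Eight wells per concentration.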

For test [2], the system named is Globisporangium irregulare. Nature of the test: Antiparasitic activity against Pythium irregulare assessed as culture diameter at <= 0.3 mg/ml after 24 hr. It counts as functional, organism-based. The gist of the method:
as §1

Test [3] concerns Globisporangium irregulare. Briefly: Antiparasitic activity against Pythium irregulare assessed as culture diameter at 0.3 mg/ml after 24 hr. The class given is functional. The gist of the method:
as §1

In test [4] the test system is Meloidogyne hapla. Briefly: Antiparasitic activity against Meloidogyne hapla J2 assessed as larvicidal activity after 24 hr. The class given is functional, organism-based. The following applies: J2, 24 h. In outline:
(§2)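 M. hapla J2 (tomato-cultured isolate) in 96-well plates, 40–60 J2 per well in water with test solution in DMSO (final DMSO 2% v/v). Incubated covered in the dark at 25 °C for 24 h, then mortality scored visually. Compounds were then removed and replaced with water, and mortality was rescored after another 24 h. EC50 was taken from dose-response regression. Eight wells per concentration; experiments were run at least twice.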

The subject of test [5] is Globisporangium irregulare. Briefly: Antiparasitic activity against Pythium irregulare assessed as culture diameter at 0.15 mg/ml after 24 hr. The class given is functional. In outline: as §1
The test system of test [6] is Globisporangium irregulare. Nature of the test: Antiparasitic activity against Pythium irregulare assessed as culture diameter at 0.75 mg/ml after 24 hr. The class given is functional. In outline:
as §1

Test [7] relates to Globisporangium irregulare. Briefly: Antiparasitic activity against Pythium irregulare assessed as culture diameter at 0.05 mg/ml after 24 hr. It counts as functional. In outline: as §1
Test [8] concerns Globisporangium irregulare. Nature of the test: Antiparasitic activity against Pythium irregulare assessed as culture diameter after 24 hr. The class given is functional, organism-based. In outline: as §1
Test [9] relates to Meloidogyne hapla. Briefly: Antiparasitic activity against Meloidogyne hapla J2 assessed as larvicidal activity for 24 hr measured after replacement with water. It counts as functional, organism-based. The conditions noted are these: J2, 24 h. The gist of the method: as §2
Test [10] concerns Globisporangium irregulare. Nature of the test: Antiparasitic activity against Pythium irregulare assessed as culture diameter at 0.1 mg/ml after 24 hr. It counts as functional. In outline: as §1
The test system of test [11] is Verticillium dahliae. Briefly: Antiparasitic activity against Verticillium dahliae assessed as culture diameter at 0.01 mg/ml after 24 hr. The class given is functional. The gist of the method:
(§3)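 V. dahliae: 3-mm plugs from 3-week cultures (20 °C, dark) were exposed for 24 h at 25 °C in wells of water with 2% DMSO and test compound. Plugs were then rinsed, blotted and plated on PDA with 250 mg/L ampicillin. Diameter was measured after 1 week at 20 °C, excluding non-growing plugs, and expressed as % of the water control. Eight wells per concentration.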

The subject of test [12] is Verticillium dahliae. Nature of the test: Antiparasitic activity against Verticillium dahliae assessed as culture diameter at 0.08 mg/ml after 24 hr. It counts as functional. The gist of the method:
as §3

In test [13] the test system is Verticillium dahliae. Briefly: Antiparasitic activity against Verticillium dahliae assessed as culture diameter at 0.1 mg/ml after 24 hr. It counts as functional. The gist of the method: as §3
Test [14] relates to Verticillium dahliae. Nature of the test: Antiparasitic activity against Verticillium dahliae assessed as culture diameter at 0.005 mg/ml after 24 hr. It counts as functional. In outline:
as §3

In test [15] the test system is Verticillium dahliae. Briefly: Antiparasitic activity against Verticillium dahliae assessed as culture diameter at 0.05 mg/ml after 24 hr. It counts as functional. In outline:
as §3

Test [16] deals with Globisporangium irregulare. Briefly: Antiparasitic activity against Pythium irregulare assessed as culture diameter at 0.025 mg/ml after 24 hr. It counts as functional. The gist of the method: as §1
The test system of test [17] is Globisporangium irregulare. Briefly: Antiparasitic activity against Pythium irregulare assessed as culture diameter at 0.075 mg/ml after 24 hr. The class given is functional. In outline: as §1
Test [18] has as its system Verticillium dahliae. Briefly: Antiparasitic activity against Verticillium dahliae assessed as culture diameter at 0.001 mg/ml after 24 hr. It counts as functional. The gist of the method: as §3
In test [19] the test system is Globisporangium irregulare. Briefly: Antiparasitic activity against Pythium irregulare assessed as culture morality after 24 hr. The class given is functional, organism-based. The gist of the method: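 P. irregulare plugs were exposed in wells to compounds in 2% DMSO for 24 h at 25 °C, then rinsed and plated on ampicillin-amended PDA. Plugs failing to grow were counted as dead, giving percentage mortality per treatment. EC50 was estimated from dose-response regression. Eight replicate wells per concentration; experiments were run at least twice.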

Test [20] relates to Verticillium dahliae. Nature of the test: Antiparasitic activity against Verticillium dahliae assessed as culture diameter at 0.03 mg/ml after 24 hr. It counts as functional. The gist of the method: as §3
The test system of test [21] is Globisporangium irregulare. Nature of the test: Antiparasitic activity against Pythium irregulare assessed as culture diameter at 0.2 mg/ml after 24 hr. It counts as functional. The gist of the method: as §1
For test [22], the system named is Verticillium dahliae. Nature of the test: Antiparasitic activity against Verticillium dahliae assessed as culture diameter at 0.2 mg/ml after 24 hr. The class given is functional. In outline: as §3
In test [23] the test system is Verticillium dahliae. Briefly: Antiparasitic activity against Verticillium dahliae assessed as culture diameter after 24 hr. It counts as functional, organism-based. The gist of the method: as §3
The test system of test [24] is Verticillium dahliae. Nature of the test: Antiparasitic activity against Verticillium dahliae assessed as culture diameter at 0.02 mg/ml after 24 hr. The class given is functional. In outline: as §3

In brackets after ≈: the same amount, converted by molar mass. Activity calls are given as the source filed them. The rule behind the calls is not given here.

For two molecules, mortality, Activity and EC50 results are on record in ChEMBL document CHEMBL3046167, “Activity of meadowfoam (Limnanthes alba) seed meal glucolimnanthin degradation products against soilborne pathogens” (J Agric Food Chem, 2012).

`COc1cccc(CC(N)=S)c1`: in test [1], the mortality at 500 µg/mL came out at 0%. Also, in test [2], the outcome was inactive. For the same molecule, the mortality at 300 µg/mL in test [3] turned out to be 0%. For the same molecule, the EC50 with Meloidogyne hapla [4] came to 245 µg/mL (≈ 1350 µM); in test [8], 750 µg/mL (≈ 4140 µM); in the test with Meloidogyne hapla [9], 584 µg/mL (≈ 3220 µM). Further, in test [5], the mortality at 150 µg/mL came out at 0%. The mortality at 750 µg/mL in test [6] amounted to 0%. In addition, in [7], the mortality at 50 µg/mL was 0%.

With `COc1cccc(CN=C=S)c1` [3-METHOXYBENXYL ISOTHIOCYANATE], the mortality at 100 µg/mL came to 63% in [10] and 50% in the test on Verticillium dahliae [13]. For the same molecule, the mortality at 10 µg/mL in the test on Verticillium dahliae [11] is 0%. Moreover, the mortality at 80 µg/mL in the test on Verticillium dahliae [12] was determined as 7%. In addition, the EC50 with Meloidogyne hapla [4] came to 2 µg/mL (≈ 11.2 µM); in test [19] it was 50 µg/mL (≈ 279 µM); in the test with Meloidogyne hapla [9] it was 3 µg/mL (≈ 16.7 µM); in the test with Verticillium dahliae [23] it was 100 µg/mL (≈ 558 µM). In addition, the mortality at 5 µg/mL in the test with Verticillium dahliae [14] is 0%. For the same molecule, the mortality at 150 µg/mL in test [5] came out at 88%. Moreover, the mortality at 50 µg/mL with Verticillium dahliae [15] worked out at 19%; in test [7], 54%. For the same molecule, the mortality at 25 µg/mL in test [16] amounted to 0%. In addition, the mortality at 75 µg/mL in test [17] is 56%. Also, the mortality at 1 µg/mL with Verticillium dahliae [18] is 0%. Further, the mortality at 30 µg/mL in the test on Verticillium dahliae [20] was 0%. Also, the mortality at 200 µg/mL in test [21] is 88%; with Verticillium dahliae [22], 69%. The mortality at 20 µg/mL in the test with Verticillium dahliae [24] is 0%.

As a reminder, the mortality is the percentage killed. One may read the EC50 as the concentration that produces a half-maximal response.
